Data from PMC6980694 (European journal of medicinal chemistry, 2019).

Experiments:
[1] = Cytotoxicity to Vero cells; type: cell-based; settings: monkey, Vero kidney cells
[2] = tested on: Zika virus (PRVABC59 strain); type: cell-based; settings: for anti-Zika activity (in words): PRVABC59 strain, MOI 1, SNB-19 cells 24 h, titer in Vero cells 48 h
Summary of the method: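 SNB-19 cells, pretreated 1 h with graded compound concentrations (0.1% DMSO final), then infected with C6/36-derived ZIKV at MOI 1. Supernatants were harvested 24 h post-infection and focus-titered on confluent Vero cells: 2 h inoculation, methylcellulose overlay for 48 h, 4G2 antibody with HRP/DAB staining, foci counted.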

Row | SMILES | CC50 at 48 h [1] [µM] | anti-Zika activity (in words) [2] | other results
1 | C=C1CC[C@@H]2[C@](C)(CO)[C@H](O)CC[C@@]2(C)[C@@H]1C/C=C1/C(=O)OC[C@H]1Oc1c(Cl)cc(Cl)c2cccnc12 [Compound 16b, (14α)-(Quinolyl-5’,7’-dichloro-8’-oxy)andrographolide] | 58.6 | – | –
2 | C=C1CC[C@@H]2[C@]3(C)COC(C)(C)O[C@@H]3CC[C@@]2(C)[C@@H]1C/C=C1/C(=O)OC[C@H]1Oc1c(Cl)cc(Cl)c2cccnc12 [Compound 15b, (14α)-(Quinolyl-5’,7’-dichloro-8’-oxy)-3,19-acetonylidene andrographolide] | – | do not show anti-Zika activity | –
3 | C=C1CC[C@@H]2[C@]3(C)COC(C)(C)O[C@@H]3CC[C@@]2(C)[C@@H]1C/C=C1/C(=O)OC[C@@H]1Oc1c(Cl)cc(Cl)c2cccnc12 [Compound 15a, (14β)-(Quinolyl-5’,7’-dichloro-8’-oxy)-3,19-acetonylidene andrographolide] | – | do not show anti-Zika activity | –
4 | C=C1CC[C@@H]2[C@](C)(CO)[C@H](O)CC[C@@]2(C)[C@@H]1C/C=C1/C(=O)OC[C@H]1Oc1ccnc2ccccc12 [Compound 7] | 22.3 | – | –
5 | C=C1CC[C@@H]2[C@](C)(CO)[C@H](O)CC[C@@]2(C)[C@@H]1C/C=C1/C(=O)OC[C@@H]1Oc1cccc2cccnc12 [Compound 3] | – | – | safety/selectivity index (SI) ([2]; cell line not specified, CC50 in SNB-19 and Vero vs EC50): > 16
6 | C=C1CC[C@@H]2[C@](C)(CO)[C@H](O)CC[C@@]2(C)[C@@H]1C/C=C1/C(=O)OC[C@@H]1Oc1ccnc2ccccc12 [Compound 6] | – | inactive | –
